Laboratory results published in ChEMBL document CHEMBL1124949, “4-(1,2,5,6-Tetrahydro-1-alkyl-3-pyridinyl)-2-thiazolamines: a novel class of compounds with central dopamine agonist properties” (J Med Chem, 1990).
Calls of active or inactive are those of the source. The calls are words filed in the database; no cut-off is given here.

What was measured:
Rattus norvegicus [1] = experiment: Percent inhibition of dopamine neuronal firing in substantia nigra of anesthetized rats after (ip) administration at 2.5 mg/kg
Rattus norvegicus [2] = experiment: Reversal of reserpine-induced depression in rat after subcutaneous administration; assay type: functional
Summary of the method: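 Rats were pretreated with reserpine 5 mg/kg 24 h before testing, then given drug sc. Locomotor activity was recorded for 30 min starting immediately after dosing.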

Rattus norvegicus [3] = experiment: Inhibition of locomotor activity was determined after oral administration in rat; assay type: functional
Summary of the method: (§1)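 Spontaneous exploratory locomotor activity was scored, with motor coordination (ataxia) checked in the same test. ED50 came from four to six doses, with 5–12 animals per dose.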

Rattus norvegicus [4] = experiment: Decrease of DOPA formation effected by 30 mg/kg administered intraperitoneally in the striatum of GBL-treated rats; settings: at 30 mg/kg
D(2) dopamine receptor [5] = target: T1, D(2) dopamine receptor (Rattus norvegicus, UniProt P61169); experiment: Inhibition of [3H]haloperidol binding for Dopamine receptor D2 in rat striatal membranes.; assay type: cell membranes, Membrane
Rattus norvegicus [6] = experiment: Percent of animals showing stereotyped behavior in rats at the dose 0.3 mg/kg; assay type: functional
Mus musculus = experiment: Inhibition of locomotor activity was determined after intraperitoneal administration in mouse; assay type: functional; settings: ip
Summary of the method: as §1

D(2) dopamine receptor [7] = target: T1, D(2) dopamine receptor; experiment: Inhibition of [3H]haloperidol binding for Dopamine receptor D2 in rat striatal membranes. (41% inhibition at 10 e-6 M); assay type: cell membranes, Membrane
D(2) dopamine receptor [8] = target: T1, D(2) dopamine receptor; experiment: Inhibition of [3H]haloperidol binding for Dopamine receptor D2 in rat striatal membranes. (36%inhibition at 10 e-6 M); assay type: cell membranes, Membrane
D(2) dopamine receptor [9] = target: T1, D(2) dopamine receptor; experiment: Inhibition of [3H]N-propylnorapomorphine binding to Dopamine receptor D2 of rat striatal membranes; assay type: cell membranes, Membrane
D(2) dopamine receptor [10] = target: T1, D(2) dopamine receptor; experiment: Inhibition of [3H]haloperidol binding for Dopamine receptor D2 in rat striatal membranes. (2% inhibition at 10 e-6 M); assay type: cell membranes, Membrane
Rattus norvegicus [11] = experiment: Reversal of 6-hydroxydopamine induced depression in lesioned rats was determined after dosing for a period of 30 minutes; assay type: functional; settings: 0.5 h
Summary of the method: (§2)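 Rats received 6-OHDA 200 μg icv plus pargyline 50 mg/kg ip and desmethylimipramine 25 mg/kg ip at least 1 month earlier, giving about 90% brain DA depletion. Drug was given sc and locomotion recorded for 30 min from dosing. ED200 is the dose doubling activity versus unlesioned controls, estimated from three or four doses with six animals per dose.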

Rattus norvegicus [12] = experiment: Percent of rats showing stereotyped behavior at the dose at 3 mg/kg dose level; assay type: functional
Rattus norvegicus [13] = experiment: Percent inhibition of dopamine neuronal firing in substantia nigra of anesthetized rats after (ip) administration at 2.5 mg/kg; assay type: functional
Rattus norvegicus [14] = experiment: Decrease of DOPA formation effected by 30 mg/kg administered intraperitoneally in the striatum of GBL-treated rats; assay type: functional; settings: ip, route intraperitoneal
Summary of the method: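 Male Long-Evans rats dosed ip 1 h before sacrifice. GBL 750 mg/kg ip given 30 min and NSD 1015 100 mg/kg ip given 25 min before sacrifice. Striatal DOPA measured by HPLC with electrochemical detection. Decrease in DOPA formation at 30 mg/kg ip, n = 4 or 5.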

D(1A) dopamine receptor = D(1A) dopamine receptor (Rattus norvegicus, UniProt P18901); experiment: Inhibition of binding of [3H]SCH-23390 to Dopamine receptor D1 was determined
Summary of the method: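 D1 binding was displaced from [3H]SCH23390. IC50 was fitted by nonlinear regression from four or five concentrations.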

Rattus norvegicus [15] = experiment: Inhibition of locomotor activity was determined after oral administration in rat(50% inhibition at 3 mg/kg); assay type: functional
D(2) dopamine receptor [16] = target: T1, D(2) dopamine receptor; experiment: Inhibition of [3H]haloperidol binding for Dopamine receptor D2 in rat striatal membranes. (25% inhibition at 10 e-6 M); assay type: cell membranes, Membrane
Rattus norvegicus [17] = experiment: Inhibition of locomotor activity was determined after oral administration at a dose of 1 mg/kg in rat; assay type: functional
Rattus norvegicus [18] = experiment: Percent of animals showing stereotyped behavior in rats at 3 mg/kg; assay type: functional
Rattus norvegicus [19] = experiment: Reversal of 6-hydroxydopamine induced depression in lesioned rats after dosing for a period of 30 minutes; assay type: functional; settings: 0.5 h
Summary of the method: as §2

Rattus norvegicus [20] = experiment: Inhibition of locomotor activity was determined after (sc) administration in rat (40% inhibition was determined at 3 mg/kg); assay type: functional, organism-based; parameters: dose 3 mg/kg
D(2) dopamine receptor [21] = target: T1, D(2) dopamine receptor; experiment: Inhibition of [3H]haloperidol binding for Dopamine receptor D2 in rat striatal membranes. (15% inhibition at 10 e-6 M); assay type: cell membranes, Membrane
[22] = Rattus norvegicus, sc, read-out: ED50

T1 sequence (P61169 whole entry): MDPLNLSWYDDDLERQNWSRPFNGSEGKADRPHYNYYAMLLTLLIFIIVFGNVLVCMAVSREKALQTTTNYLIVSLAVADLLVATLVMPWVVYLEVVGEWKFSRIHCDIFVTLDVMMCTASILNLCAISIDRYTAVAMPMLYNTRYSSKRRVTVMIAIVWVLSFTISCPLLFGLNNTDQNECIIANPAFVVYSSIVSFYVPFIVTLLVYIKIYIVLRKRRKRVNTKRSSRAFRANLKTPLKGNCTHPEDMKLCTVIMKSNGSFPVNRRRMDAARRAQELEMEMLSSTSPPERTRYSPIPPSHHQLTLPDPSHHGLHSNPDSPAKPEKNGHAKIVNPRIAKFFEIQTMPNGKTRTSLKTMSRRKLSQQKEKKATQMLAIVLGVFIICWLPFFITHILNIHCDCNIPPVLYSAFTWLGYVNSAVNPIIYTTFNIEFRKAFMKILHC
D(1A) dopamine receptor, sequence (P18901 whole entry): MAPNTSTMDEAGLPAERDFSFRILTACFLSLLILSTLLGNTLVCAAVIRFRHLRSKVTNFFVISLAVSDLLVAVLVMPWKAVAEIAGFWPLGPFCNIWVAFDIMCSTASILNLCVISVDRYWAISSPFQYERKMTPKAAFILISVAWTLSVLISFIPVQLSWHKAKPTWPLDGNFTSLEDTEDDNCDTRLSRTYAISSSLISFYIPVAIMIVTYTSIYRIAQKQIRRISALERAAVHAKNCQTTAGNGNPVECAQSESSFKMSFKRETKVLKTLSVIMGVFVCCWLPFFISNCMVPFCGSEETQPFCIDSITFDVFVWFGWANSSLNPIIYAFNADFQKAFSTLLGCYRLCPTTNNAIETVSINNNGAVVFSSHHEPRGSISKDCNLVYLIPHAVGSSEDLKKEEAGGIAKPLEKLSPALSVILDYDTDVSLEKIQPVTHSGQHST

Row | SMILES | ED50 (Rattus norvegicus [2]; [22]) | ED50 (Rattus norvegicus [3]) | IC50 (D(2) dopamine receptor [5]) | IC50 (D(2) dopamine receptor [9]) | further results
1 | CN1CCC=C(c2csc(N)n2)C1.Cl.Cl | > 30 mg/kg | inactive | 1040 nM |  | inhibition (Rattus norvegicus [1]): 100%; inhibition (Rattus norvegicus [4]): 100%
2 | CN1CCc2cccc3c2[C@H]1Cc1ccc(O)c(O)c1-3 [APOMORPHINE] | 0.1 mg/kg |  |  |  | Animals (Rattus norvegicus [6]): 100%
3 | CCCN1CCC=C(c2csc(C)n2)C1.Cl.Cl |  |  |  |  | ED50 (Mus musculus): > 30 mg/kg; IC50 (D(2) dopamine receptor [7]): > 1000 nM
4 | CCCCCCN1CCC=C(c2csc(N)n2)C1.Cl.Cl | > 30 mg/kg |  |  | 5330 nM | IC50 (D(2) dopamine receptor [8]): > 1000 nM
5 | CCN1CCC=C(c2csc(N)n2)C1 | > 30 mg/kg | inactive | 945 nM | 411 nM | inhibition (Rattus norvegicus [1]): 96%; inhibition (Rattus norvegicus [4]): 92%
6 | CCCN1CCC=C(c2cnc(N)s2)C1 |  |  |  |  | ED50 (Mus musculus): 19.1 mg/kg; IC50 (D(2) dopamine receptor [10]): > 1000 nM
7 | CCCN1CCC=C(c2csc(N)n2)C1 | > 30 mg/kg |  | 958 nM | 596 nM | ED200 (Rattus norvegicus [11]): 0.4 mg/kg; Animals (Rattus norvegicus [12]): 100%; inhibition in vivo at 2.5 mg/kg (Rattus norvegicus [13]): 100%; inhibition in vivo at 30 mg/kg (Rattus norvegicus [14]): 100%; IC50 (D(1A) dopamine receptor): > 50000 nM; ED50 at 3 mg/kg (Rattus norvegicus [15]): 3 mg/kg
8 | CCCN1CCCC(c2cccc(O)c2)C1 (stereo unspecified) [listing 1 of 2 here] |  |  |  |  | ED50 (Rattus norvegicus [2]): 30 mg/kg
9 | CCCCN1CCC=C(c2csc(NC)n2)C1.Cl.Cl |  | 16.7 mg/kg |  |  | ED50 (Mus musculus): 4.4 mg/kg; IC50 (D(2) dopamine receptor [16]): > 1000 nM
10 | CCCCN1CCC=C(c2csc(N)n2)C1.Cl.Cl | > 30 mg/kg | 5.4 mg/kg | 2120 nM | 3980 nM | inhibition in vivo at 2.5 mg/kg (Rattus norvegicus [13]): 0%; inhibition in vivo at 30 mg/kg (Rattus norvegicus [14]): 0%
11 | Br.Br.CCCCCN1CCC=C(c2csc(N)n2)C1 | > 30 mg/kg | 15.6 mg/kg | 1850 nM | 6400 nM | ED50 (Mus musculus): 4.1 mg/kg; inhibition in vivo at 30 mg/kg (Rattus norvegicus [14]): 0%
12 | CCCN1CCC=C(c2csc(NC)n2)C1 |  |  |  | > 10000 nM | IC50 (D(2) dopamine receptor [16]): > 1000 nM
13 | C=CCN1CCC=C(c2csc(N)n2)C1 | 8.7 mg/kg |  | 440 nM | 257 nM | inhibition in vivo at 1 mg/kg (Rattus norvegicus [17]): 30%; ED50 (Mus musculus): 2.8 mg/kg; inhibition in vivo at 2.5 mg/kg (Rattus norvegicus [13]): 100%; inhibition in vivo at 30 mg/kg (Rattus norvegicus [14]): 100%; Animals (Rattus norvegicus [18]): 100%; IC50 (D(1A) dopamine receptor): > 50000 nM; ED200 (Rattus norvegicus [19]): 0.3 mg/kg
14 | Cl.Cl.Nc1nc(C2=CCCN(CCc3ccccc3)C2)cs1 | 5.8 mg/kg | 33.6 mg/kg | 1080 nM | 911 nM | 
15 | CCCN1CCCC(c2cccc(O)c2)C1 (stereo unspecified) [listing 2 of 2 here] |  |  |  |  | ED50 (Rattus norvegicus [20]): inactive
16 | CCCN1CCCC(c2csc(N)n2)C1.Cl.Cl (stereo unspecified) |  | 18.9 mg/kg |  |  | IC50 (D(2) dopamine receptor [21]): > 1000 nM; inhibition in vivo at 30 mg/kg (Rattus norvegicus [14]): 55%
17 | CCCN1CCCC(c2cccc(O)c2)C1 (racemic) | 30 mg/kg | 3 mg/kg |  |  | 
18 | CCCCCCCN1CCC=C(c2csc(N)n2)C1.Cl.Cl | > 30 mg/kg | > 30 mg/kg | 2170 nM | 5130 nM | 
